This is an account of results in ChEMBL document CHEMBL1140956, “Syntheses of 4-(indole-3-yl)quinazolines: a new class of epidermal growth factor receptor tyrosine kinase inhibitors” (Eur J Med Chem, 2008).

The target of assay [1] is Epidermal growth factor receptor (Homo sapiens, UniProt P00533). Description: Inhibition of human EGFR tyrosine kinase activity.
The subject of assay [2] is SNB-75. Description: Growth inhibition of human SNB75 cells after 72 hrs by SRB assay. Format: functional. The conditions noted are these: SNB-75, 48 h, in the assay text read “48 hrs” for “72 hrs”. Summed up:
(§1)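 NCI 60-cell-line screen. Cells were grown in RPMI 1640 with 5% fetal bovine serum, plated at 5000–40 000 cells/well by doubling time, and held 24 h at 37 °C, 5% CO2. Time-zero plates were TCA-fixed when the DMSO-solubilized drug was added at five concentrations (10-fold or ½-log dilutions). After 48 h, cells were fixed with cold TCA and stained with 0.4% SRB in 1% acetic acid. Bound dye was dissolved in 10 mM trizma base and read at 515 nm. Percentage growth was calculated relative to time-zero and control.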
In general terms: The SRB assay estimates cell density from bound dye.

The target in assay [3] is Receptor tyrosine-protein kinase erbB-2 (Homo sapiens) (UniProt P04626). Briefly: Inhibition of human HER2 tyrosine kinase activity at 100 nM.
In assay [4] the test system is IGROV-1. Briefly: Growth inhibition of human IGROV1 cells after 72 hrs by SRB assay. Format: functional. Conditions: IGROV-1, 48 h, in the assay text read “48 hrs” for “72 hrs”. The essentials:
as §1

The test system of assay [5] is A498. Description: Growth inhibition of human A498 cells after 72 hrs by SRB assay. The assay is classed as functional. The conditions noted are these: A498, 48 h, in the assay text read “48 hrs” for “72 hrs”. Summed up:
as §1

Assay [6] relates to TK-10. Description: Growth inhibition of human TK10 cells after 72 hrs by SRB assay. Format: functional. Conditions: TK-10, 48 h, in the assay text read “48 hrs” for “72 hrs”. Summed up: as §1
The subject of assay [7] is HT-29. Briefly: Growth inhibition of human HT29 cells after 72 hrs by SRB assay. Format: functional. Conditions: HT-29, 48 h, in the assay text read “48 hrs” for “72 hrs”. The essentials: as §1
In assay [8] the test system is SK-OV-3. Briefly: Growth inhibition of human SKOV3 cells after 72 hrs by SRB assay. The assay is classed as functional. Conditions: SK-OV-3, 48 h, in the assay text read “48 hrs” for “72 hrs”. The essentials:
as §1

Assay [9] relates to ACHN. Description: Growth inhibition of human ACHN cells after 72 hrs by SRB assay. The assay is classed as functional. The conditions noted are these: 48 h, in the assay text read “48 hrs” for “72 hrs”. Summed up:
as §1

Assay [10] deals with EKVX. Description: Growth inhibition of human EKVX cells after 72 hrs by SRB assay. Format: functional. The conditions noted are these: 48 h, in the assay text read “48 hrs” for “72 hrs”. The essentials: as §1
Assay [11] has as its system NCI-H322M. Briefly: Growth inhibition of human NCI-H322M cells after 72 hrs by SRB assay. The assay is classed as functional. The conditions noted are these: 48 h, in the assay text read “48 hrs” for “72 hrs”. The essentials:
as §1

The subject of assay [12] is HOP-92. Briefly: Growth inhibition of human HOP92 cells after 72 hrs by SRB assay. Format: functional. Conditions: HOP-92, 48 h, in the assay text read “48 hrs” for “72 hrs”. Summed up:
as §1

Assay [13] deals with PC-3. Description: Growth inhibition of human PC3 cells after 72 hrs by SRB assay. Format: functional. The conditions noted are these: PC-3, 48 h, in the assay text read “48 hrs” for “72 hrs”. The essentials:
as §1

Chain of Epidermal growth factor receptor (P00533 whole entry): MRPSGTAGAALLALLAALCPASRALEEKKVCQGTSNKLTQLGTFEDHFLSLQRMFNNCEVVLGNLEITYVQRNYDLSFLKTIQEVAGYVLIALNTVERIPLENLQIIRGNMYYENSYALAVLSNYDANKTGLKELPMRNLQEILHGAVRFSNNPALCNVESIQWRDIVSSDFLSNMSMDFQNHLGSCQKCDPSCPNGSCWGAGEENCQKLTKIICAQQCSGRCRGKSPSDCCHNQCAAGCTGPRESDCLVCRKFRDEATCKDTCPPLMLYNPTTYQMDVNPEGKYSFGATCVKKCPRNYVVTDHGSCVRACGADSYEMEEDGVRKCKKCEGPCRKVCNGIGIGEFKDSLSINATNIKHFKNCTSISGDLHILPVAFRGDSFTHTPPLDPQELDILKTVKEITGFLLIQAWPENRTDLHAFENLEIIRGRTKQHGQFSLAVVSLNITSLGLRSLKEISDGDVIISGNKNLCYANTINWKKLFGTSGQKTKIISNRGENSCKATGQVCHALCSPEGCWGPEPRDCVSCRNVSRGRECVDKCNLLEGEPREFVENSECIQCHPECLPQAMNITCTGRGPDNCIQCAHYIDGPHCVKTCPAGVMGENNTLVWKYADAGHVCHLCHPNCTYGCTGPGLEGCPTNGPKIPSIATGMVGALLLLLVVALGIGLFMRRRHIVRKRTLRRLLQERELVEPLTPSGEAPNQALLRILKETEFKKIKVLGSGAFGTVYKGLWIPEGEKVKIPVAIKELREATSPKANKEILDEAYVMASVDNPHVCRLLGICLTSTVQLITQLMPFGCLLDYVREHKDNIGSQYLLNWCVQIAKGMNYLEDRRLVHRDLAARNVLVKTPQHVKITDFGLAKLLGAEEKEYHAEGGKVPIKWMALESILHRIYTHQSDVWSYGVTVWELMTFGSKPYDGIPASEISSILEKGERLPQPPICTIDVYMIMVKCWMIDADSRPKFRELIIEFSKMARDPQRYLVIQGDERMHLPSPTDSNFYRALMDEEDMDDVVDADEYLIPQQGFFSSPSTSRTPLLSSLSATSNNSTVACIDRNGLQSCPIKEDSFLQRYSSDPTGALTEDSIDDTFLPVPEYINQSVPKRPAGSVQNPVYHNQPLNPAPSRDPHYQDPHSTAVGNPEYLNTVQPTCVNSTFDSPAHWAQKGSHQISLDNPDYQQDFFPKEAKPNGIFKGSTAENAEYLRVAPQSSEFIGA
Chain of Receptor tyrosine-protein kinase erbB-2 (Homo sapiens) (P04626 whole entry): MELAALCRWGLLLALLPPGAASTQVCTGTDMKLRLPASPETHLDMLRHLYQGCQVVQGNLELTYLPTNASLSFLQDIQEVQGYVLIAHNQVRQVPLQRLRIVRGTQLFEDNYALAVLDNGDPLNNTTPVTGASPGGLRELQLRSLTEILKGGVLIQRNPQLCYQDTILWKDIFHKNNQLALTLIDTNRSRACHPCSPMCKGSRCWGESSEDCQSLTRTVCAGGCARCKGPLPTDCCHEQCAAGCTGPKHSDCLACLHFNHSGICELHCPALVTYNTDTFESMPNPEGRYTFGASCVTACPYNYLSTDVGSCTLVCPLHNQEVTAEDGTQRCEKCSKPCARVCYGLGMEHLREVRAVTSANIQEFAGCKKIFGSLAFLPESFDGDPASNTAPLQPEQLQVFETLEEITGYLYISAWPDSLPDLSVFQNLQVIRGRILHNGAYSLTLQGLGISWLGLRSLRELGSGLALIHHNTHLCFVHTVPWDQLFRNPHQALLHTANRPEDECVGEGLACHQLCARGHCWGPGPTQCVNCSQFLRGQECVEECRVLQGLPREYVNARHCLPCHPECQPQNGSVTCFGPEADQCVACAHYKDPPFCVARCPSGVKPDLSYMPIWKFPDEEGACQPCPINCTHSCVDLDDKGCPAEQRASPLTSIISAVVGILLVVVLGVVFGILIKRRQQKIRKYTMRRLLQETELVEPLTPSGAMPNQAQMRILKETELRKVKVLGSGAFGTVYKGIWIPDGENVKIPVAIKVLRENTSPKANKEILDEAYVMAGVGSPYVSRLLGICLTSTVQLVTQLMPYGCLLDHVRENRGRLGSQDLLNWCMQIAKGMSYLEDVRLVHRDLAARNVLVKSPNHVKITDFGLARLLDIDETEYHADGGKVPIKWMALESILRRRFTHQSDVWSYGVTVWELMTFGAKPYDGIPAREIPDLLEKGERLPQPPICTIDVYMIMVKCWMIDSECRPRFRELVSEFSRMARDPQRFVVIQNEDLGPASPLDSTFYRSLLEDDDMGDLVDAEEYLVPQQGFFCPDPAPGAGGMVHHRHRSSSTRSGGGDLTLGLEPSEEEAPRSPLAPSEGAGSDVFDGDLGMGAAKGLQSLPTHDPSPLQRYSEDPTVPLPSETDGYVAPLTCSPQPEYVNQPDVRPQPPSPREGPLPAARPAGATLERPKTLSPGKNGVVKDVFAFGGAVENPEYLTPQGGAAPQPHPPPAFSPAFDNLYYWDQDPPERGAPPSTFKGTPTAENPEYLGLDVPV

With `COc1cc2ncnc(-c3c[nH]c4cc(F)c(C)cc34)c2cc1OC`, in assay [1], the IC50 worked out at 533 nM.

On to `COCCOc1cc2ncnc(-c3c[nH]c4cc(F)c(Cl)cc34)c2cc1OCCOC`, for which the IC50 in assay [1] came to 472 nM.

With `COc1cc2ncnc(-c3c[nH]c4cc(F)c(Cl)cc34)c2cc1OCCCN1CCOCC1`, the GI50 came to 49.3 nM in assay [2]; 108 nM in assay [4]; 2900 nM in assay [5]; 97.6 nM in assay [6]; 3700 nM in [7]; 592 nM in [8]. In addition, the GI50 in assay [9] is 215 nM; in assay [10], 89.7 nM; in [11], 38 nM; in assay [12], 504 nM; in assay [13], 490 nM. In [3], the inhibition turned out to be 19%. Also, 333 nM corresponded to half-maximal inhibition in assay [1] (IC50).

For the molecule `COc1cc2ncnc(-c3c[nH]c4ccc(Br)cc34)c2cc1OC`, the IC50 in assay [1] was found to be 131 nM.

Regarding `COc1cc2ncnc(-c3c[nH]c4cc(F)c(Cl)cc34)c2cc1OC`, the 50% growth inhibitory concentration (GI50) came out at 204 nM in assay [2]; 424 nM in assay [4]; 492 nM in [5]; 325 nM in assay [6]; 848 nM in assay [7]; 711 nM in assay [8]. The GI50 in assay [9] was 222 nM; in assay [10], 410 nM; in [11], 255 nM; in [12], 1750 nM; in assay [13], 766 nM. Also, the inhibition in assay [3] amounted to 3%. This molecule also yielded a half-maximal inhibitory concentration (IC50) in assay [1] of 209 nM.

As a reminder, the IC50 is the midpoint of a concentration-inhibition curve. A high value points to weaker potency in that assay. Usually GI50 stands for the concentration at which growth is held to half of that of the control. A higher GI50 goes with less potent growth inhibition. Usually inhibition stands for the percentage by which the read-out fell short of the control. A lower inhibition goes with little suppression.
